Reference: ChEMBL document CHEMBL2034969, “Bioactive carbazole alkaloids from Clausena wallichii roots” (J Nat Prod, 2012)
pIC50: −log10 of the molar value. Values after ≈ are worked out from the molar mass of the structure shown. Active and inactive are the calls of the source. The calls are words filed in the database; no cut-off is given here.

Legend:
MCF7 = assay: Cytotoxicity against human MCF7 cells by resazurin reduction assay; type: functional, cell-based; settings: for pIC50: Homo sapiens, MCF7, read-out: IC50; for IC50: mcf7
Staphylococcus aureus [1] = assay: Antibacterial activity against Staphylococcus aureus TISTR 1466 by broth dilution method; type: functional
Method in brief: (§1)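 MIC found by 2-fold serial dilution in Mueller Hinton broth following CLSI (2002) recommendations. Test substances dissolved in DMSO. Vancomycin and gentamycin run as reference drugs.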

Escherichia coli = assay: Antibacterial activity against Escherichia coli TISTR 780 by broth dilution method; type: functional; method in brief: as §1
NCI-H187 = assay: Cytotoxicity against human NCI-H187 cells by resazurin reduction assay; type: functional, cell-based; settings: for pIC50: Homo sapiens, NCI-H187, read-out: IC50; for IC50: nci-h187
Salmonella typhimurium = assay: Antibacterial activity against Salmonella typhimurium TISTR 292 by broth dilution method; type: functional, Salmonella enterica subsp. enterica serovar Typhimurium; method in brief: as §1
Staphylococcus aureus [2] = assay: Antibacterial activity against methicillin-resistant Staphylococcus aureus SK1 by broth dilution method; type: functional
KB = assay: Cytotoxicity against human KB cells by resazurin reduction assay; type: functional, cell-based; settings: for pIC50: Homo sapiens, KB, read-out: IC50; for IC50: kb
[3] = Salmonella enterica subsp. enterica serovar Typhimurium

Molecule	pIC50 (MCF7)	MIC (Staphylococcus aureus [1])	MIC (Escherichia coli)	pIC50 (NCI-H187)	MIC (Salmonella typhimurium; Salmonella enterica) [µg/mL]	MIC (Staphylococcus aureus [2])	pIC50 (KB)	IC50 (KB)	IC50 (MCF7)	IC50 (NCI-H187)	MIC (Salmonella typhimurium; [3])
COc1cc2[nH]c3ccccc3c2cc1O	4.50	inactive	128 µg/mL (≈ 600 µM)	4.56	128 (≈ 600 µM)	inactive	3.67				
COC(=O)c1ccc2[nH]c3ccccc3c2c1	3.77	inactive	128 µg/mL (≈ 568 µM)	4.02	128 (≈ 568 µM)	inactive	4.22				
COc1ccc2c(c1)[nH]c1cc(O)c(C=O)cc12	4.16	inactive	inactive	4.34	128 (≈ 531 µM)	128 µg/mL (≈ 531 µM)	3.74				
COc1ccc2c(c1)[nH]c1c(CC=C(C)C)c(O)c(C=O)cc12	4.27	inactive	128 µg/mL (≈ 414 µM)	4.37	128 (≈ 414 µM)	inactive		Not Active			
CC(C)=CCc1c(O)c(C=O)cc2c1[nH]c1cc(O)ccc12 [7-HYDROXYHEPTAPHYLLINE]		8 µg/mL (≈ 27.1 µM)	64 µg/mL (≈ 217 µM)	4.71	64 (≈ 217 µM)	4 µg/mL (≈ 13.5 µM)	3.97		Not Active		
CC1(C)C=Cc2c(ccc3[nH]c4cc(O)c(C=O)cc4c23)O1 [CLAURAILAS D]	4.18	inactive	64 µg/mL (≈ 218 µM)	4.22	128 (≈ 436 µM)	128 µg/mL (≈ 436 µM)	3.53				
Cc1cc2c([nH]c3ccc4c(c32)C=CC(C)(C)O4)c(-c2c(O)c(C)cc3c2[nH]c2ccc4c(c23)C=CC(C)(C)O4)c1O [CLAUSENAWALLINE A]		64 µg/mL (≈ 115 µM)	inactive		128 (≈ 230 µM)	128 µg/mL (≈ 230 µM)					
COc1cc2[nH]c3c(CC=C(C)C)c(O)c(C=O)cc3c2c(-c2cc3c(cc2O)[nH]c2ccccc23)c1O [CLAUSENAWALLINE B]		8 µg/mL (≈ 15.8 µM)	128 µg/mL (≈ 253 µM)		128 (≈ 253 µM)	16 µg/mL (≈ 31.6 µM)					
Cc1cc2c([nH]c3ccc4c(c32)C=CC(C)(C)O4)c2c1OC(C)(C)C=C2 [CLAUSENAWALLINE C]		inactive	128 µg/mL (≈ 371 µM)		128 (≈ 371 µM)	inactive		Not Active	Not Active	Not Active	
COc1ccc2c(c1)[nH]c1cc(OC)c(O)cc12 [CLAUSENAWALLINE D]		inactive	128 µg/mL (≈ 526 µM)		128 (≈ 526 µM)	inactive					
COc1cc2[nH]c3ccc(O)c(-c4c(O)c(C)cc5c4[nH]c4ccc6c(c45)C=CC(C)(C)O6)c3c2cc1C [CLAUSENAWALLINE E]		8 µg/mL (≈ 15.9 µM)	128 µg/mL (≈ 254 µM)		128 (≈ 254 µM)	8 µg/mL (≈ 15.9 µM)					
COC(=O)c1cc2c([nH]c3ccccc32)c(O)c1-c1c(O)c(C=O)cc2c1[nH]c1cc(OC)ccc12 [CLAUSENAWALLINE F]	4.21	64 µg/mL (≈ 133 µM)	128 µg/mL (≈ 266 µM)	5.35		64 µg/mL (≈ 133 µM)	4.99				inactive
COC(=O)c1ccc2[nH]c3cc(OC)ccc3c2c1 [CLAUSINE C]		inactive	inactive		128 (≈ 501 µM)	inactive		Not Active	Not Active	Not Active	
COC(=O)c1cc2c(cc1OC)[nH]c1ccccc12 [CLAUSINE L]		inactive	128 µg/mL (≈ 501 µM)		128 (≈ 501 µM)	inactive		Not Active	Not Active	Not Active	
COC(=O)c1cc2c(cc1OC)[nH]c1cc(OC)ccc12 [CLAUSZOLINE C]		inactive	128 µg/mL (≈ 449 µM)		128 (≈ 449 µM)	inactive		Not Active	Not Active	Not Active	
COc1ccc2c(c1)[nH]c1ccc(C=O)cc12 [CLAUSZOLINE K]		inactive	128 µg/mL (≈ 568 µM)			128 µg/mL (≈ 568 µM)		Not Active	Not Active	Not Active	inactive
COc1cccc2c1C(=O)c1c(O)c3c(c(O)c1C2=O)C[C@@](O)(C(=O)CO)C[C@@H]3O[C@H]1C[C@H](N)[C@H](O)[C@H](C)O1 [DOXORUBICIN]	4.77			7.00			5.77				
Cc1c2ccncc2c(C)c2c1[nH]c1ccccc12 [ELLIPTECINE]				5.51			5.28				
COc1cc2[nH]c3ccccc3c2cc1C=O [GLYCOSININE]	3.95	inactive	inactive	4.74	128 (≈ 568 µM)	128 µg/mL (≈ 568 µM)	3.99				
Cc1cc2c([nH]c3ccccc32)c2c1OC(C)(C)C=C2 [GRINIMIBINE]	4.54	inactive	128 µg/mL (≈ 486 µM)	4.23		inactive	3.58				inactive
CC(C)=CCc1c(O)c(C=O)cc2c1[nH]c1ccccc12 [HEPTAPHYLLINE]	3.77	inactive	128 µg/mL (≈ 458 µM)	4.69	128 (≈ 458 µM)	inactive	4.03				
COc1ccc2c(c1)[nH]c1cc(OC)c(C=O)cc12 [LANSINE]		inactive	128 µg/mL (≈ 501 µM)			inactive		Not Active	Not Active	Not Active	inactive
O=Cc1cc2c(cc1O)[nH]c1ccccc12 [MUKONAL]		inactive	128 µg/mL (≈ 606 µM)		128 (≈ 606 µM)	64 µg/mL (≈ 303 µM)		Not Active	Not Active	Not Active	
COC(=O)c1cc2c(cc1O)[nH]c1ccccc12 [MUKONIDINE]	3.69	64 µg/mL (≈ 265 µM)	128 µg/mL (≈ 531 µM)	3.87	32 (≈ 133 µM)	64 µg/mL (≈ 265 µM)		Not Active			
CN[C@H](CC(C)C)C(=O)N[C@H]1C(=O)N[C@@H](CC(N)=O)C(=O)N[C@H]2C(=O)N[C@H]3C(=O)N[C@H](C(=O)N[C@H](C(=O)O)c4cc(O)cc(O)c4-c4cc3ccc4O)[C@H](O)c3ccc(c(Cl)c3)Oc3cc2cc(c3O[C@@H]2O[C@H](CO)[C@@H](O)[C@H](O)[C@H]2O[C@H]2C[C@](C)(N)[C@H](O)[C@H](C)O2)Oc2ccc(cc2Cl)[C@H]1O [VANCOMYCIN]		0.25 µg/mL (≈ 0.173 µM)									
GENTAMICIN			0.25 µg/mL								0.125 µg/mL
